Data on one molecule can be found in PMC7453301 (Journal of Pesticide Science, 2020).

Molecules are shown by their SMILES. In brackets after ≈: the same amount, converted by molar mass.

One data set can be described thus: Solubility in water. Type of data set: physicochemical. An outline of the steps:
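Water solubility measured at 20°C, reported in mg/L.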

For the next data set, the system named is Marssonina blotch. Put plainly: Field trials, apple Marssonina blotch. In kind it is in vivo. The conditions noted are these: PARADE 15FL; field trials Aomori Prefecture 2010 and 2013.
In data set [1] the test system is SDH derived from Sclerotinia minor. Put plainly: SDH inhibition, DCIP method. In kind it is biochemical. The settings on record: read-out: SDH IC50.
Data set [2] deals with SDH derived from Botrytis cinerea (Botrytis cinerea, UniProt A0A384J5E4+D2IH01+D2IH03). Kind of data set: SDH inhibition, DCIP method. In kind it is biochemical.
Data set [3] addresses SDH derived from Blumeria graminis (Blumeria graminis, UniProt N1J5Q8+N1JC31+N1JIS1). Kind of data set: SDH inhibition, DCIP method. In kind it is biochemical.
In data set [4] the target is SDH derived from Venturia inaequalis (Venturia inaequalis, UniProt A0A0H4U4T0+A0A370JIY7+A0A8H3Z7E8). Put plainly: SDH inhibition, DCIP method. Type of data set: biochemical. The settings on record: read-out: SDH IC50.
Chain of SDH derived from Venturia inaequalis (A0A0H4U4T0 26-281): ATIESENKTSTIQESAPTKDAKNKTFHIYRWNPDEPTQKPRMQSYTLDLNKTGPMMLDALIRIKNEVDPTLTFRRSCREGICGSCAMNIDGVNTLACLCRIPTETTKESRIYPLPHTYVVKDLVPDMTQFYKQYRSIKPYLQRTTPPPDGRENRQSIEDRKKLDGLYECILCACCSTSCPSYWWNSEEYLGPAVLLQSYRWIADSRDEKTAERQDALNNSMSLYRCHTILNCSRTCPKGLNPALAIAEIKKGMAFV
Chain of SDH derived from Venturia inaequalis (A0A370JIY7 44-187): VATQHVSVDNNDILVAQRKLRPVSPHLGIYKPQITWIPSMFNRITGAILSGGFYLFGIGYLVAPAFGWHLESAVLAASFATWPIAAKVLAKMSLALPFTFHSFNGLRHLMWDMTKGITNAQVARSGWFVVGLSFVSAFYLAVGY
Chain of SDH derived from Venturia inaequalis (A0A8H3Z7E8 72-200): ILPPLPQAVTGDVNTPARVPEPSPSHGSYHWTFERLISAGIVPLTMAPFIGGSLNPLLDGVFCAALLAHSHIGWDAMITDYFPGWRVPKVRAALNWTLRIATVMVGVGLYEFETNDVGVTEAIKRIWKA
Chain of SDH derived from Venturia inaequalis (A0A8H3ZBE1 860-1473 partner): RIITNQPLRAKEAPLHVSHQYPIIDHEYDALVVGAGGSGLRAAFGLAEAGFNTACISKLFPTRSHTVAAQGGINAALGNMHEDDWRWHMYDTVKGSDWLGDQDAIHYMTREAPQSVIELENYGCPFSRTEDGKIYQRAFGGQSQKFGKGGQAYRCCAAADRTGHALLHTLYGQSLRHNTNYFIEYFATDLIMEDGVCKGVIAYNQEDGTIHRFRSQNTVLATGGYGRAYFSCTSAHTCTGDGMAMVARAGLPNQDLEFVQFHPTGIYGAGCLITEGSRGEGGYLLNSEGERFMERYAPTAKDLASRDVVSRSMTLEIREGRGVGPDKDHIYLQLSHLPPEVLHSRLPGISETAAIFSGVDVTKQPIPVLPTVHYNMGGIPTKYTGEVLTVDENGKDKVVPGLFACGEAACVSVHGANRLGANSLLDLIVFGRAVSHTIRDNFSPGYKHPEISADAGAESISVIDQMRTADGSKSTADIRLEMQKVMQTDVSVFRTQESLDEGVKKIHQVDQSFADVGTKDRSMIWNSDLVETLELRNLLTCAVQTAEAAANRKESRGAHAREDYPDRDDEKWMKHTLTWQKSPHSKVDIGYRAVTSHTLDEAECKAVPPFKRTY
Data set [5] deals with SDH derived from Alternaria brassicae. Kind of data set: SDH inhibition, DCIP method. Type of data set: biochemical. The settings on record: read-out: SDH IC50.
Data set [6] addresses SDH derived from Magnaporthe oryzae (Pyricularia oryzae, UniProt A0ABQ8NN34+G4N2P5+G4NB04). In kind it is biochemical. The settings on record: read-out: SDH IC50.
Data set [7] has as its target SDH derived from Puccinia recondita (Puccinia triticina, UniProt A0A0C4ES27+A0A180H0E4+A0A915VLF5). Kind of data set: SDH inhibition, DCIP method. Type of data set: biochemical. The conditions noted are these: read-out: SDH IC50.
Data set [8] has as its target SDH derived from Rhizoctonia solani (Rhizoctonia solani, UniProt A0A074S2N8+A0A0B7FBK7+A0A0B7FK09). Put plainly: SDH inhibition, DCIP method. Type of data set: biochemical. The conditions noted are these: read-out: SDH IC50.
The subject of data set [9] is SDH derived from Pythium aphanidermatum. Put plainly: SDH inhibition, DCIP method. In kind it is biochemical.
For data set [10], the target named is SDH derived from Brassica oleracea (Cabbage) (Brassica oleracea, UniProt A0A0D3B707+A0A0D3E0G9+A0A0D3EGP9). Put plainly: SDH inhibition, DCIP method. In kind it is biochemical. The settings on record: nontarget SDH.
Chain of SDH derived from Brassica oleracea (Cabbage) (A0A0D3E0G9 29-281): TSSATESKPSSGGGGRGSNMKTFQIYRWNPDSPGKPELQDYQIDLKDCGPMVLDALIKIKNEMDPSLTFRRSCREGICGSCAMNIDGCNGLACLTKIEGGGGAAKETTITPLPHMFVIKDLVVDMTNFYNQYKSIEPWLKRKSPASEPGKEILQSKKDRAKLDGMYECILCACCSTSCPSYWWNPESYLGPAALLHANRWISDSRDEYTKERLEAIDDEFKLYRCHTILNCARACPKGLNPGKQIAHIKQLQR
Chain of SDH derived from Brassica oleracea (Cabbage) (A0A0D3EGP9 103-213): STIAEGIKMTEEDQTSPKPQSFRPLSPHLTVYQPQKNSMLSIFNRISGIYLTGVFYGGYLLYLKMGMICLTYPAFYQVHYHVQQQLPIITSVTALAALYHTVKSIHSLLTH
Chain of SDH derived from Brassica oleracea (Cabbage) (A0A0D3B707 83-139): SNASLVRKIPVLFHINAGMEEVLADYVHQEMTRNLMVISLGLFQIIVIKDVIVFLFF
Chain of SDH derived from Brassica oleracea (Cabbage) (A0A0D3D8D6 28-626 partner): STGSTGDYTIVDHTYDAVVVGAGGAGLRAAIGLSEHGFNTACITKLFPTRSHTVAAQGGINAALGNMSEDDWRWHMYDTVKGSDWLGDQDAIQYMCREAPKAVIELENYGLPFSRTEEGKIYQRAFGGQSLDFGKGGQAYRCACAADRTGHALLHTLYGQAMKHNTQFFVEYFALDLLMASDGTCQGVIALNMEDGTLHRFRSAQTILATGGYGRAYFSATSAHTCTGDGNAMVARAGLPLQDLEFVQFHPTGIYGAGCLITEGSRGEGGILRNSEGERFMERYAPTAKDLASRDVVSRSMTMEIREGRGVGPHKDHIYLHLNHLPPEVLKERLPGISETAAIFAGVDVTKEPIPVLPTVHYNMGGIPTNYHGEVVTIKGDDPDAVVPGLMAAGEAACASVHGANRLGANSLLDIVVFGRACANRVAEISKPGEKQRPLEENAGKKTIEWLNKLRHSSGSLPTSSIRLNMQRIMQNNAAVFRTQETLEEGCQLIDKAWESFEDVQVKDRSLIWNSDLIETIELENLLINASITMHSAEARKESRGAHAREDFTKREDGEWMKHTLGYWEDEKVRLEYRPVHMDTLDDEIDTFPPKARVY
In data set [11] the target is SDH derived from Solanum lycopersicum (Tomato) (Solanum lycopersicum, UniProt D2KQI9+Q952Q7+Q952R1). Put plainly: SDH inhibition, DCIP method. In kind it is biochemical. The conditions noted are these: nontarget SDH.
Data set [12] addresses SDH derived from Cucumis sativus (Cucumber) (Cucumis sativus, UniProt A0A0A0LBZ3+G3EIY8+G3EJ03). Put plainly: SDH inhibition, DCIP method. The conditions noted are these: nontarget SDH. In kind it is biochemical.
Data set [13] addresses SDH derived from Mus musculus (Mouse) (Mus musculus, UniProt Q9CQA3+Q9CXV1+Q9CZB0). Kind of data set: SDH inhibition, DCIP method. Type of data set: biochemical.
The test system of another data set is Gray mold (Cucumber). The conditions noted are these: cited from earlier work.
Another data set concerns Brown rust (Wheat). The settings on record: cited from earlier work.
For a further data set, the system named is Powdery mildew (Barley). The settings on record: cited from earlier work.
The next data set deals with Sclerotinia sclerotiorum. The settings on record: cited from earlier work.

Chain of SDH derived from Mus musculus (Mouse) (Q9CQA3 31-282): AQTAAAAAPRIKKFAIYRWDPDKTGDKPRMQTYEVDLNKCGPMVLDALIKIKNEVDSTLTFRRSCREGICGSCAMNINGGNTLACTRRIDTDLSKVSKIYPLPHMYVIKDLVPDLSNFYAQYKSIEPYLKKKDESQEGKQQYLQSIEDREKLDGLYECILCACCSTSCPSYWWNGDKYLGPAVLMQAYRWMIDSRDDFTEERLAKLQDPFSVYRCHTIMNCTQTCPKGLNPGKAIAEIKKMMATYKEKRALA
Chain of SDH derived from Mus musculus (Mouse) (Q9CZB0 30-169): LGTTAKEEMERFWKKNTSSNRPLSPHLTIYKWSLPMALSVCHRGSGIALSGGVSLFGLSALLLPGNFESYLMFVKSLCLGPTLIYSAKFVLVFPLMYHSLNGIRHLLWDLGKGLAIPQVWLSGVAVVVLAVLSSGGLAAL
Chain of SDH derived from Mus musculus (Mouse) (Q9CXV1 57-159): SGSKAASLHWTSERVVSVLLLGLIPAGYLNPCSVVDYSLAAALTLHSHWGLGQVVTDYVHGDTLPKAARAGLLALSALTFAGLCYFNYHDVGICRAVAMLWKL
Chain of SDH derived from Mus musculus (Mouse) (Q8K2B3 43-664 partner): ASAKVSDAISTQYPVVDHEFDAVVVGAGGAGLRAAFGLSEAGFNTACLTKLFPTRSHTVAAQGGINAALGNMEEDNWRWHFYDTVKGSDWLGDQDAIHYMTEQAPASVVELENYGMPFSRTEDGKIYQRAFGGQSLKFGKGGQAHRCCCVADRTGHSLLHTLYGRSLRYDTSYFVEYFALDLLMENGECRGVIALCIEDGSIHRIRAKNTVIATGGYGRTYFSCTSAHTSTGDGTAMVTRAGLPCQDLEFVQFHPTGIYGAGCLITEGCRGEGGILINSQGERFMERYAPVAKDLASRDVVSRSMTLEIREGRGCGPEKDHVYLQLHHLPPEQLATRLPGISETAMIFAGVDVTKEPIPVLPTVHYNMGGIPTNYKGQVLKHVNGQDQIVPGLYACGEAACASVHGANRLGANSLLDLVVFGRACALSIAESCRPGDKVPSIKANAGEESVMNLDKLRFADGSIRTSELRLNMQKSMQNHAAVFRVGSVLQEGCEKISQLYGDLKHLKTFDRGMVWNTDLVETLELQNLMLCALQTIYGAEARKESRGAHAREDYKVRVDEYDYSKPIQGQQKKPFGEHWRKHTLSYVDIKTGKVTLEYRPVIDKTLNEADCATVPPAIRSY
Chain of SDH derived from Puccinia recondita (A0A180H0E4 31-288): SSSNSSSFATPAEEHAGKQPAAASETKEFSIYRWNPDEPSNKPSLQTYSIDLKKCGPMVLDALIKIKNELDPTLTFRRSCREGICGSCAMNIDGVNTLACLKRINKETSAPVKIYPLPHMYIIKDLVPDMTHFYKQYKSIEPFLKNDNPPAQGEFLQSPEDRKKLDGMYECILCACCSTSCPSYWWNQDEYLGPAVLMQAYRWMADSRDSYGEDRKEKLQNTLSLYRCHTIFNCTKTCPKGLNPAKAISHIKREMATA
Chain of SDH derived from Puccinia recondita (A0A915VLF5 45-189): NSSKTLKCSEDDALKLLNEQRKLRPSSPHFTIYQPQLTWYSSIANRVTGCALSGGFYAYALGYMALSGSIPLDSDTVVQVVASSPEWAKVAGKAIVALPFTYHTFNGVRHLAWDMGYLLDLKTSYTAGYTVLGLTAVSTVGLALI
Chain of SDH derived from Puccinia recondita (A0A0C4ES27 40-183): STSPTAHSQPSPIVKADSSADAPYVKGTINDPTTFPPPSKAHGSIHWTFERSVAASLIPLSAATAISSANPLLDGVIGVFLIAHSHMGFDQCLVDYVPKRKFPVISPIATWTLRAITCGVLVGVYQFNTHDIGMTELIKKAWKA
Chain of SDH derived from Puccinia recondita (A0ABY7CNW8 35-649 partner): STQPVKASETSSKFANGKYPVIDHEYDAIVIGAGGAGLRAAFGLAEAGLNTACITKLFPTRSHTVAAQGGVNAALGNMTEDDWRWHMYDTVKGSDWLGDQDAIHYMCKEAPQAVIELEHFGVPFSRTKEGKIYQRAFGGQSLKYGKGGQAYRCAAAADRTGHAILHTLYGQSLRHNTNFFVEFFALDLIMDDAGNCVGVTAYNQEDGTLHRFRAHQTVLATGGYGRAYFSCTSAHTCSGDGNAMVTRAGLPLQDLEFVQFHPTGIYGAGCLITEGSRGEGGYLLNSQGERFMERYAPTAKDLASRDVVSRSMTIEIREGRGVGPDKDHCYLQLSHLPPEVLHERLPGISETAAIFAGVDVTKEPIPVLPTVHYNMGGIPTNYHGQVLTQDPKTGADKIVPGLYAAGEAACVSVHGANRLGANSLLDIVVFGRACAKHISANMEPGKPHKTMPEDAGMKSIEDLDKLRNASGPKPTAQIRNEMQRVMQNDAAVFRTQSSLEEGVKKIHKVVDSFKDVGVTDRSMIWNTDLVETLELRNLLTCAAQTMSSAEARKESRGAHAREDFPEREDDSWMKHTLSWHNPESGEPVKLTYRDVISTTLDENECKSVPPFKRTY

In the case of `O=C(Nc1ccccc1-c1ccc(F)c(F)c1)c1nccnc1C(F)(F)F` [Compound 9, N-(3′,4′-difluorobiphenyl-2-yl)-3-(trifluoromethyl)pyrazine-2-carboxamide], the solubility (as a rule, the concentration that dissolves in the medium under given conditions) in the data set “Solubility in water” was 2.32 µg/mL (≈ 6.12 µM). The “residual activity against Marssonina blotch of apple” value with Marssonina blotch is recorded as “excellent residual activity”. Further, the half-inhibitory concentration (IC50) (usually the midpoint of a concentration-inhibition curve) in [1] was determined as 0.7 nM; in data set [2], 4.1 nM; in data set [3] it was 5.8 nM; in [4] it was 18.9 nM; in data set [5] it was 2.1 nM; in data set [6], 2500 nM. Also, the concentration for half-maximal inhibition (IC50) was 14.4 nM in [7]; 5.9 nM in [8]; above 8000 nM in data set [9] (read-out: SDH IC50, Pythium aphanidermatum); above 32000 nM in data set [13]. For the same molecule, the SDH inhibitory activity result in data set [9] (oomycete Pythium aphanidermatum) is “no inhibitory activity”; in data set [10], “did not show any inhibitory activity”; in data set [11], “did not show any inhibitory activity”; in data set [12], “did not show any inhibitory activity”; in data set [13] (nontarget SDH, mice) it was “did not show any inhibitory activity”. Besides, in the data set on Gray mold (Cucumber), the “Fungicidal activity EC80, Gray mold (Cucumber)” value is 2–10 mg a.i./L. The “Fungicidal activity EC80, Brown rust (Wheat)” value in the data set on Brown rust (Wheat) is 0.5–2 mg a.i./L. In addition, in the data set with Powdery mildew (Barley), the “Fungicidal activity EC80, Powdery mildew (Barley)” value was 0.5–2 mg a.i./L. The “inhibition activity against apothecium formation” value in the data set on Sclerotinia sclerotiorum is listed as “exhibits inhibition activity”.
